IC50, inhibition and logP data for 9 compounds are collected here from ChEMBL document CHEMBL1135105, “Design, synthesis and biochemical evaluation of AC ring mimics as novel inhibitors of the enzyme estrone sulfatase (ES)” (Bioorg Med Chem Lett, 2002).

Molecules are shown by their SMILES.

One data set has as its target T1, Steryl-sulfatase (Homo sapiens, UniProt P08842).
T1 sequence (P08842 whole entry): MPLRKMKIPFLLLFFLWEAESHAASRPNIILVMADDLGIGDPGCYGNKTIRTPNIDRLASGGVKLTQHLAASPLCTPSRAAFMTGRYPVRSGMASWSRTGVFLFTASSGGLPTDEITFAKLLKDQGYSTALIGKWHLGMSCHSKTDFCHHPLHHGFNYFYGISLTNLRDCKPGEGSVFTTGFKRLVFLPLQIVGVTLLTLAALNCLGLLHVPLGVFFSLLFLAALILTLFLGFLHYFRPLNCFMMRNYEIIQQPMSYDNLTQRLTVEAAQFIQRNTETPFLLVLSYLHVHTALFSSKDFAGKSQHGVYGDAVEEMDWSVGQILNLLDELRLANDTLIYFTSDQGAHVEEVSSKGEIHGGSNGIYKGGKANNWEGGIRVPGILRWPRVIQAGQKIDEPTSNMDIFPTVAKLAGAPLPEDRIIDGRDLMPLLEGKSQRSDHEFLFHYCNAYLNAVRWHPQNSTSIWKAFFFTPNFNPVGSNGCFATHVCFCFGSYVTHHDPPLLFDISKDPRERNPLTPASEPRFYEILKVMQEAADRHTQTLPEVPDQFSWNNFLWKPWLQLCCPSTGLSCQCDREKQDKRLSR
Put plainly: Compound was evaluated for its inhibitory activity against estrone sulfatase enzyme. In outline: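 They are added to tubes holding [3H]estrone sulfate (300,000 dpm) and inhibitor, which was dried from ethanol under nitrogen. Incubation runs 20 min at 37 °C and is quenched with toluene. Radioactivity in the toluene extract is counted. Triplicates are run alongside no-inhibitor controls and boiled-microsome blanks.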

Data set [1] deals with T2, Steryl-sulfatase (Homo sapiens) (UniProt P08842).
T2 sequence (whole entry): T1 sequence (P08842 whole entry)
As to the kind of experiment: Compound was evaluated for its percent inhibition against the estrone sulfatase enzyme at a concentration of 5 uM. In outline:
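Placental microsomes, diluted to 115 µg/mL in 0.05 M Tris-HCl pH 7.2, are pre-warmed 5 min at 37 °C. They are added to tubes holding [3H]estrone sulfate (300,000 dpm) and inhibitor, which was dried from ethanol under nitrogen. Incubation runs 20 min at 37 °C and is quenched with toluene. Radioactivity in the toluene extract is counted. Triplicates are run alongside no-inhibitor controls and boiled-microsome blanks.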

Data set [2] can be described thus: Partition coefficient (logP). Format: physicochemical. To be noted: octanol/water.
Data set [3] deals with T2, Steryl-sulfatase (Homo sapiens). To be noted: 10 uM.

The term inhibition denotes the change of the read-out against control, counted positive when it falls. Read a low inhibition as little suppression. What is called logP is the decadic logarithm of the partition coefficient of the neutral form, usually between octanol and water. High values mean a more lipophilic compound, low ones a more hydrophilic compound. Take `CCCCOC(=O)c1ccc(-c2ccc(OS(N)(=O)=O)cc2)cc1`: on Steryl-sulfatase, the IC50 amounted to 5.8 uM tube-1. Also, the inhibition in data set [1] was determined as 48.4%. Further, in data set [2], the logP is 4.38.

Regarding `NS(=O)(=O)Oc1ccc2c3c(c(=O)oc2c1)CCCCC3` [IROSUSTAT], the inhibition in data set [1] stood at 86.8%. The lipophilicity (logP) in data set [2] was 2.65.

For `Cc1cc(=O)oc2cc(OS(N)(=O)=O)ccc12`, the inhibition in data set [3] was 47.6%. The IC50 at Steryl-sulfatase is recorded as 10 uM tube-1. The compound also came in with a logP in data set [2] of 1.7.

Turning to `CCOC(=O)c1ccc(-c2ccc(OS(N)(=O)=O)cc2)cc1`, the IC50 against Steryl-sulfatase is recorded as 4.2 uM tube-1. Moreover, the inhibition in data set [1] worked out at 53.4%. The same compound registered a logP in data set [2] of 3.52.

For the compound `N#Cc1ccc(-c2ccc(OS(N)(=O)=O)cc2)cc1`, at Steryl-sulfatase, the IC50 is on record as 6.7 uM tube-1. Besides, the inhibition in data set [1] came to 44.2%. This compound registered a logP in data set [2] of 3.48.

On Steryl-sulfatase, `NS(=O)(=O)Oc1ccc(-c2ccccc2)cc1` gave an IC50 of 76.1 uM tube-1. Also, the inhibition in data set [1] came to 5.5%. This compound had a logP in data set [2] of 3.45.

Take `CCCOC(=O)c1ccc(-c2ccc(OS(N)(=O)=O)cc2)cc1`: the IC50 against Steryl-sulfatase is on record as 3.5 uM tube-1. In addition, in data set [1], the inhibition turned out to be 60.5%. Moreover, the logP in data set [2] amounted to 3.99.

On Steryl-sulfatase, `C[C@]12CC[C@@H]3c4ccc(OS(N)(=O)=O)cc4CCC3[C@@H]1CCC2=O` (single isomer, unassigned) [EMATE] gave an IC50 of 0.1 uM tube-1. This compound returned a logP in data set [2] of 3.87.

The compound `COC(=O)c1ccc(-c2ccc(OS(N)(=O)=O)cc2)cc1` came in with an IC50 against Steryl-sulfatase of 5.2 uM tube-1. The same compound registered an inhibition in data set [1] of 44.2%. The compound also showed a logP in data set [2] of 3.18.
